# Measured values: ChEMBL document CHEMBL3853298, “Total synthesis and in vitro bioevaluation of clavaminols A, C, H & deacetyl clavaminol H as potential chemotherapeutic and antibiofilm agents” (Eur J Med Chem, 2016)
# Experiments:
# [1] = system: Staphylococcus aureus; test: Antibacterial activity against Staphylococcus aureus MLS16 MTCC 2940 after 24 hrs by well diffusion method; assay type: functional; conditions: MLS16 MTCC 2940, 24 h
# Summary of the method: (§1)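 Bacteria spread (0.1 mL suspension) on Mueller-Hinton agar; 6.0 mm wells loaded with compound over a 250 to 0.48 per-well dose range, methanol as negative control. Incubated 24 h at 37 °C. MIC taken as the lowest concentration still giving an inhibition zone. Duplicates, mean reported.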
# [2] = system: Candida albicans; test: Fungicidal activity against Candida albicans MTCC 227 after 24 hrs; assay type: functional; conditions: MTCC 227, 24 h
# Summary of the method: (§2)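 Candida grown overnight in Mueller Hinton broth. Compound serially diluted in the same broth from 150 to 0 and inoculated to a final 1.5 × 10^8 CFU/mL (0.5 McFarland), then 24 h at 37 °C. Tube contents plated onto Mueller Hinton agar for 24 h at 37 °C. MFC is the lowest concentration killing the yeast. Duplicates.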
# [3] = system: Escherichia coli; test: Antibacterial activity against Escherichia coli MTCC 739 after 24 hrs by well diffusion method; assay type: functional; conditions: MTCC 739, 24 h; summary of the method: as §1
# [4] = system: Pichia sporocuriosa; test: Fungicidal activity against Issatchenkia hanoiensis MTCC 4755 after 24 hrs; assay type: functional; conditions: MTCC 4755, 24 h
# Summary of the method: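 Broth dilution in Mueller Hinton broth with serial compound concentrations from […]. Overnight Candida cultures added to a final 1.5 × 10^8 CFU/mL (0.5 McFarland). Incubated 24 h at 37 °C, then 10 µL of each tube plated on Mueller Hinton agar for 24 h at 37 °C. MFC taken as the lowest concentration that kills the strain. Run in duplicate.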
# [5] = system: Pseudomonas aeruginosa; test: Antibiofilm activity against Pseudomonas aeruginosa MTCC 2453 incubated for 24 hrs under static condition by crystal violet staining-based assay; assay type: functional
# Summary of the method: (§3)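 Strains grown overnight in tryptone soy broth with 0.5% glucose. Compound (250 to 0) mixed with inoculum at 5 × 10^5 CFU/mL in polystyrene microtiter plates. Non-adherent cells washed off with PBS; wells stained with 0.1% crystal violet, dye solubilised in 95% ethanol, absorbance read at 540 nm. IC50 for 50% biofilm inhibition taken from dose-response curves. Triplicates, mean ± S.D.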
# [6] = system: Staphylococcus aureus; test: Bactericidal activity against Staphylococcus aureus MLS16 MTCC 2940 after 24 hrs; assay type: functional; conditions: MLS16 MTCC 2940, 24 h
# Summary of the method: (§4)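 Broth macrodilution in Mueller Hinton broth, compound serially diluted from 150 down to 0. Overnight bacterial culture added to a final 1.5 × 10^8 CFU/mL (0.5 McFarland), 24 h at 37 °C. Suspension then subcultured onto Mueller Hinton agar for 24 h at 37 °C. MBC is the lowest concentration killing the strain. Duplicates.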
# [7] = system: Candida albicans; test: Antifungal activity against Candida albicans MTCC 854 after 24 hrs by well diffusion method; assay type: functional; conditions: MTCC 854, 24 h
# Summary of the method: (§5)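 Candida/Issatchenkia lawns (0.1 mL suspension) on Mueller-Hinton agar; 6.0 mm bored wells receive compound across a 250 to 0.48 per-well dose range, methanol as negative control. Plates kept 24 h at 30 °C. MIC is the lowest concentration producing a visible inhibition zone. Duplicate runs, mean values.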
# [8] = system: Candida albicans; test: Fungicidal activity against Candida albicans MTCC 3958 after 24 hrs; assay type: functional; conditions: MTCC 3958, 24 h; summary of the method: as §2
# [9] = system: Escherichia coli; test: Bactericidal activity against Escherichia coli MTCC 739 after 24 hrs; assay type: functional; conditions: MTCC 739, 24 h; summary of the method: as §4
# [10] = system: Staphylococcus aureus; test: Antibiofilm activity against Staphylococcus aureus MTCC 96 incubated for 24 hrs under static condition by crystal violet staining-based assay; assay type: functional; summary of the method: as §3
# [11] = system: Staphylococcus aureus; test: Bactericidal activity against Staphylococcus aureus MTCC 96 after 24 hrs; assay type: functional; conditions: MTCC 96, 24 h; summary of the method: as §4
# [12] = Cytotoxicity against human SKOV3 cells assessed as cell growth inhibition by MTT assay; assay type: functional, cell-based; conditions: SK-OV-3
# [13] = system: Candida albicans; test: Antifungal activity against Candida albicans MTCC 3018 after 24 hrs by well diffusion method; assay type: functional; conditions: MTCC 3018, 24 h; summary of the method: as §5
# [14] = system: Nakaseomyces glabratus; test: Fungicidal activity against Candida glabrata MTCC 3019 after 24 hrs; assay type: functional; conditions: MTCC 3019, 24 h; summary of the method: as §2
# [15] = system: Candida albicans; test: Fungicidal activity against Candida albicans MTCC 4748 after 24 hrs; assay type: functional; conditions: MTCC 4748, 24 h; summary of the method: as §2
# [16] = system: Candida albicans; test: Fungicidal activity against Candida albicans MTCC 3017 after 24 hrs; assay type: functional; conditions: MTCC 3017, 24 h; summary of the method: as §2
# [17] = system: Micrococcus luteus; test: Bactericidal activity against Micrococcus luteus MTCC 2470 after 24 hrs; assay type: functional; conditions: MTCC 2470, 24 h; summary of the method: as §4
# [18] = system: [Candida] aaseri; test: Antifungal activity against Candida aaseri MTCC 1962 after 24 hrs by well diffusion method; assay type: functional; conditions: Yamadazyma aaseri, MTCC 1962, 24 h; summary of the method: as §5
# [19] = system: Bacillus subtilis; test: Antibiofilm activity against Bacillus subtilis MTCC 121 incubated for 24 hrs under static condition by crystal violet staining-based assay; assay type: functional; summary of the method: as §3
# [20] = Antifungal activity against Candida parapsilosis MTCC 1744 after 24 hrs by well diffusion method; assay type: functional; summary of the method: as §5
# [21] = system: Micrococcus luteus; test: Antibacterial activity against Micrococcus luteus MTCC 2470 after 24 hrs by well diffusion method; assay type: functional; conditions: MTCC 2470, 24 h; summary of the method: as §1
# [22] = system: Escherichia coli; test: Antibiofilm activity against Escherichia coli MTCC 739 incubated for 24 hrs under static condition by crystal violet staining-based assay; assay type: functional; summary of the method: as §3
# [23] = system: Candida albicans; test: Fungicidal activity against Candida albicans MTCC 1637 after 24 hrs; assay type: functional; conditions: MTCC 1637, 24 h; summary of the method: as §2
# [24] = system: Bacillus subtilis; test: Bactericidal activity against Bacillus subtilis MTCC 121 after 24 hrs; assay type: functional; conditions: MTCC 121, 24 h; summary of the method: as §4
# [25] = system: Micrococcus luteus; test: Antibiofilm activity against Micrococcus luteus MTCC 2470 incubated for 24 hrs under static condition by crystal violet staining-based assay; assay type: functional; summary of the method: as §3
compound,measurement,setting,value
CCCCCCCCC[C@H](O)[C@H](N)CO,MIC,[1],3.9 µg/mL
same,MFC,[2],31.2 µg/mL
same,MIC,[3],7.8 µg/mL
same,MFC,[4],31.2 µg/mL
same,INH,[5],3.9 µg/mL
same,MBC,[6],7.8 µg/mL
same,MIC,[7],15.6 µg/mL
same,MFC,[8],15.6 µg/mL
same,MBC,[9],15.6 µg/mL
same,IC50,[10],4.5 µg/mL
same,MBC,[11],7.8 µg/mL
same,IC50,[12],33.6 µM
same,MIC,[13],15.6 µg/mL
same,MFC,[14],15.6 µg/mL
same,MFC,[15],31.2 µg/mL
same,MFC,[16],31.2 µg/mL
same,MBC,[17],7.8 µg/mL
same,MIC,[18],15.6 µg/mL
same,IC50,[19],2.6 µg/mL
same,MIC,[20],31.2 µg/mL
same,MIC,[21],3.9 µg/mL
same,INH,[22],4.6 µg/mL
same,MFC,[23],15.6 µg/mL
same,MBC,[24],7.8 µg/mL
same,IC50,[25],2.3 µg/mL
